Data as given in ChEMBL document CHEMBL1142874, “Design and synthesis of anticonvulsants from a combined phthalimide-GABA-anilide and hydrazone pharmacophore” (Eur J Med Chem, 2007).
Active and inactive are the calls of the source. The calls are words filed in the database; no cut-off is given here.

Key:
Mus musculus [1] = experiment: Anticonvulsant activity against intraperitoneal picrotoxin-induced seizure in Albino CF1 mouse at 300 mg/kg, ip after 0.5 hrs; assay type: functional, organism-based; parameters: dose 300 mg/kg
Outline: (§1)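 Mice received the test compound by intraperitoneal injection at 30, 100 or 300 mg/kg. They were then challenged with intraperitoneal picrotoxin and scored for anticonvulsant protection 0.5 h or 4 h after dosing. The value recorded is the lowest dose that protected half or more of the mice. A dash means no activity up to 300 mg/kg.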

Mus musculus [2] = experiment: Neurotoxicity in Albino CF1 mouse at 300 mg/kg, ip after 0.5 hrs by Rotarod test; assay type: toxicity, organism-based; parameters: dose 300 mg/kg, route intraperitoneal; details: in vivo
Outline: (§2)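 Rotarod test in mice pre-trained to stay on the rod for two consecutive 90 s trials. Compounds given i.p. at 30, 100 or 300 mg/kg, with testing at 0.5 h and 4 h. Deficit was scored as failure to keep balance on the rod for 1 min in each of three trials. The value recorded is the lowest dose affecting half or more of the mice.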

Mus musculus [3] = experiment: Anticonvulsant activity against intraperitoneal picrotoxin-induced seizure in Albino CF1 mouse at 300 mg/kg, ip after 4 hrs; assay type: functional, organism-based; parameters: dose 300 mg/kg; outline: as §1
Mus musculus [4] = experiment: Neurotoxicity in Albino CF1 mouse at 300 mg/kg, ip after 4 hrs by Rotarod test; assay type: toxicity, organism-based; parameters: dose 300 mg/kg, route intraperitoneal; details: in vivo; outline: as §2
Mus musculus [5] = experiment: Anticonvulsant activity against subcutaneous strychnine-induced seizure in Albino CF1 mouse at 300 mg/kg, ip after 4 hrs; assay type: functional, organism-based; parameters: dose 300 mg/kg
Outline: (§3)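 Test compounds given i.p. to mice at 0.01 mL/g, at 30, 100 or 300 mg/kg. The seizure challenge followed at 0.5 h and at 4 h after dosing. The value recorded is the lowest dose that protected half or more of the mice. Where no activity was seen, the maximum dose given was 300 mg/kg.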

Mus musculus [6] = experiment: Anticonvulsant activity against subcutaneous pentylenetetrazole-induced seizure in Albino CF1 mouse at 300 mg/kg, ip after 4 hrs; assay type: functional, organism-based; parameters: dose 300 mg/kg; outline: as §3
Mus musculus [7] = experiment: Anticonvulsant activity in Albino CF1 mouse upto 300 mg/kg, ip in maximal electroshock seizure test; assay type: functional, organism-based; parameters: dose 300 mg/kg
Outline: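 Mice dosed i.p. (0.01 mL/g) at 30, 100 and 300 mg/kg. Electroshock challenge run 30 min and 4 h after dosing.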

Mus musculus [8] = experiment: Anticonvulsant activity against subcutaneous pentylenetetrazole-induced seizure in Albino CF1 mouse at 300 mg/kg, ip after 0.5 hrs; assay type: functional, organism-based; parameters: dose 300 mg/kg; outline: as §3
Mus musculus [9] = experiment: Anticonvulsant activity against subcutaneous strychnine-induced seizure in Albino CF1 mouse at 300 mg/kg, ip after 0.5 hrs; assay type: functional, organism-based; parameters: dose 300 mg/kg; outline: as §3
Mus musculus [10] = experiment: Neurotoxicity in Albino CF1 mouse at 100 mg/kg, ip after 4 hrs by Rotarod test; assay type: toxicity, organism-based; parameters: dose 100 mg/kg, route intraperitoneal; details: in vivo; outline: as §2
Mus musculus [11] = experiment: Neurotoxicity in Albino CF1 mouse at 100 mg/kg, ip after 0.5 hrs by Rotarod test; assay type: toxicity, organism-based; parameters: dose 100 mg/kg, route intraperitoneal; details: in vivo; outline: as §2
Mus musculus [12] = experiment: Anticonvulsant activity against subcutaneous strychnine-induced seizure in Albino CF1 mouse at 100 mg/kg, ip after 0.5 hrs; assay type: functional, organism-based; parameters: dose 100 mg/kg; outline: as §3
Mus musculus [13] = experiment: Anticonvulsant activity against intraperitoneal picrotoxin-induced seizure in Albino CF1 mouse at 100 mg/kg, ip after 0.5 hrs; assay type: functional, organism-based; parameters: dose 100 mg/kg; outline: as §1
Mus musculus [14] = experiment: Anticonvulsant activity against subcutaneous pentylenetetrazole-induced seizure in Albino CF1 mouse at 30 mg/kg, ip after 0.5 hrs; assay type: functional, organism-based; parameters: dose 30 mg/kg; outline: as §3
Mus musculus [15] = experiment: Anticonvulsant activity against subcutaneous strychnine-induced seizure in Albino CF1 mouse at 100 mg/kg, ip after 4 hrs; assay type: functional, organism-based; parameters: dose 100 mg/kg; outline: as §3
Mus musculus [16] = experiment: Anticonvulsant activity against intraperitoneal picrotoxin-induced seizure in Albino CF1 mouse at 100 mg/kg, ip after 4 hrs; assay type: functional, organism-based; parameters: dose 100 mg/kg; outline: as §1
Mus musculus [17] = experiment: Anticonvulsant activity against subcutaneous pentylenetetrazole-induced seizure in Albino CF1 mouse at 30 mg/kg, ip after 4 hrs; assay type: functional, organism-based; parameters: dose 30 mg/kg; outline: as §3

| SMILES | Activity (Mus musculus [1]) | Activity (Mus musculus [2]) | Activity (Mus musculus [3]) | Activity (Mus musculus [4]) | Activity (Mus musculus [5]) | Activity (Mus musculus [6]) | Activity (Mus musculus [7]) | Activity (Mus musculus [8]) | Activity (Mus musculus [9]) | Activity (Mus musculus [10]) | Activity (Mus musculus [11]) | Activity (Mus musculus [12]) | Activity (Mus musculus [13]) | Activity (Mus musculus [14]) | Activity (Mus musculus [15]) | Activity (Mus musculus [16]) | Activity (Mus musculus [17]) |
| --- | --- | --- | --- | --- | --- | --- | --- | --- | --- | --- | --- | --- | --- | --- | --- | --- | --- |
| CCC1(C)CC(=O)NC1=O (stereo not drawn) [ETHOSUXIMIDE] | inactive | Not Active | inactive | Not Active | inactive | inactive | inactive | Active | inactive | – | – | – | – | – | – | – | – |
| O=C(CCCN1C(=O)c2ccccc2C1=O)Nc1cccc(F)c1 | Active | Active | Active | Not Active | Active | inactive | inactive | inactive | Active | – | – | – | – | – | – | – | – |
| O=C1NC(=O)C(c2ccccc2)(c2ccccc2)N1 [PHENYTOIN] | inactive | – | inactive | – | inactive | inactive | inactive | inactive | inactive | Active | Active | – | – | – | – | – | – |
| C/C(=N/NC(=O)CCCN1C(=O)c2ccccc2C1=O)c1ccc(O)cc1 | – | Not Active | inactive | Not Active | inactive | inactive | inactive | inactive | – | – | – | Active | Active | – | – | – | – |
| O=C(CCCN1C(=O)c2ccccc2C1=O)NN=C(c1ccccc1)c1ccccc1 | Active | Not Active | inactive | Not Active | inactive | inactive | inactive | inactive | inactive | – | – | – | – | – | – | – | – |
| O=C(CCCN1C(=O)c2ccccc2C1=O)Nc1ccccc1Br | – | Not Active | Active | Not Active | inactive | inactive | inactive | inactive | inactive | – | – | – | Active | – | – | – | – |
| C/C(=N/NC(=O)CCCN1C(=O)c2ccccc2C1=O)c1ccc(C)cc1 | Active | – | inactive | Not Active | inactive | inactive | inactive | – | inactive | – | Active | – | – | Active | – | – | – |
| Cc1ccc(NC(=O)CCCN2C(=O)c3ccccc3C2=O)cc1 | Active | Not Active | inactive | Active | inactive | inactive | inactive | inactive | Active | – | – | – | – | – | – | – | – |
| C/C(=N/NC(=O)CCCN1C(=O)c2ccccc2C1=O)c1ccccc1O | – | Not Active | Active | Not Active | – | inactive | inactive | inactive | – | – | – | Active | Active | – | Active | – | – |
| O=C(CCCN1C(=O)c2ccccc2C1=O)N/N=C\c1ccccc1O | Active | Not Active | inactive | Not Active | inactive | inactive | inactive | inactive | inactive | – | – | – | – | – | – | – | – |
| O=C(CCCN1C(=O)c2ccccc2C1=O)N/N=C\c1ccc([N+](=O)[O-])cc1 | inactive | Not Active | inactive | Not Active | inactive | inactive | inactive | inactive | inactive | – | – | – | – | – | – | – | – |
| C/C(=N/NC(=O)CCCN1C(=O)c2ccccc2C1=O)c1ccccc1 | – | Not Active | – | Not Active | – | inactive | inactive | inactive | – | – | – | Active | Active | – | Active | Active | – |
| C/C(=N/NC(=O)CCCN1C(=O)c2ccccc2C1=O)c1cccc(N)c1 | inactive | Not Active | inactive | Not Active | inactive | inactive | inactive | inactive | inactive | – | – | – | – | – | – | – | – |
| Cc1ccc(C)c(NC(=O)CCCN2C(=O)c3ccccc3C2=O)c1 | Active | – | inactive | Active | Active | inactive | inactive | inactive | Active | – | Active | – | – | – | – | – | – |
| COc1cc(/C=N\NC(=O)CCCN2C(=O)c3ccccc3C2=O)ccc1O | Active | Not Active | inactive | Not Active | inactive | inactive | inactive | inactive | inactive | – | – | – | – | – | – | – | – |
| Cc1ccc(NC(=O)CCCN2C(=O)c3ccccc3C2=O)c(C)c1 | Active | Active | inactive | Active | inactive | – | inactive | inactive | inactive | – | – | – | – | – | – | – | Active |
| O=C(CCCN1C(=O)c2ccccc2C1=O)Nc1ccccc1C(F)(F)F | Active | Not Active | inactive | Active | inactive | inactive | inactive | inactive | Active | – | – | – | – | – | – | – | – |
| O=C(CCCN1C(=O)c2ccccc2C1=O)N/N=C\c1ccccc1 | – | Not Active | – | Not Active | – | inactive | inactive | inactive | – | – | – | Active | Active | – | Active | Active | – |
| Cc1c(Cl)cccc1NC(=O)CCCN1C(=O)c2ccccc2C1=O | – | Active | Active | – | inactive | – | inactive | Active | Active | Active | – | – | Active | – | – | – | Active |
| O=C(CCCN1C(=O)c2ccccc2C1=O)N/N=C\c1cccc([N+](=O)[O-])c1 | Active | Not Active | inactive | Not Active | inactive | inactive | inactive | Active | inactive | – | – | – | – | – | – | – | – |
| C/C(=N/NC(=O)CCCN1C(=O)c2ccccc2C1=O)c1ccc([N+](=O)[O-])cc1 | Active | Active | inactive | Not Active | inactive | inactive | inactive | inactive | – | – | – | Active | – | – | – | – | – |
| CC/C(C)=N/NC(=O)CCCN1C(=O)c2ccccc2C1=O | Active | Not Active | inactive | Not Active | inactive | inactive | inactive | inactive | inactive | – | – | – | – | – | – | – | – |
